Assays:
Assay type in all cases: functional
A549 = assay: Growth inhibition of human A549 cells after 48 hrs by sulforhodamine B assay; details: A549, 48 h
In short: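 NCI five-dose SRB assay in RPMI 1640 with 5% FBS and 2 mM L-glutamine. Cells were preincubated 24 h, then exposed 48 h at 37 °C to five concentrations (10-fold or half-log serial dilutions from DMSO stocks). TCA fixation, SRB staining, and absorbance at 515 nm followed. IC50 was taken where [(Ti−Tz)/(C−Tz)]×100 = 50, with Tz as time-zero cell density.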

SK-OV-3 [1] = assay: Cytotoxicity against human SKOV3 cells assessed as cell growth at 0.01 uM after 48 hrs by sulforhodamine B assay; details: SK-OV-3, 48 h, read-out: Activity
SW-620 [2] = assay: Cytotoxicity against human SW620 cells assessed as cell growth at 10 uM; details: read-out: Activity
In short: (§1)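 NCI-60 screen: cells grown in RPMI 1640 with 5% FBS and 2 mM L-glutamine, plated at 5000–40,000 cells/well according to doubling time, and preincubated 24 h at 37 °C, 5% CO2. The single 10 µM dose (DMSO stock) was added, then incubated 48 h. Cells were TCA-fixed and stained with 0.4% SRB, read at 515 nm, and growth % calculated against time-zero and control plates.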

MDA-MB-231 = assay: Cytotoxicity against human MDA-MB-231 cells assessed as cell growth at 0.01 uM after 48 hrs by sulforhodamine B assay; details: MDA-MB-231, 48 h, read-out: Activity
K562 = assay: Growth inhibition of human K562 cells after 48 hrs by sulforhodamine B assay; details: K562, 48 h
In short: (§2)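 NCI 60-cell screen, five-dose mode. Cells grown in RPMI 1640 with 5% FBS and 2 mM L-glutamine and plated at 5000-40,000 cells/well according to doubling time. After 24 h preincubation, a Tz plate was TCA-fixed. Five concentrations (10-fold or 1/2 log dilutions) were applied for 48 h at 37 °C. SRB staining read at 515 nm. IC50 taken from [(Ti-Tz)/(C-Tz)]×100 = 50.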

NCI-H522 [3] = assay: Cytotoxicity against human NCI-H522 cells assessed as cell growth at 1 uM after 48 hrs by sulforhodamine B assay; details: NCI-H522, 48 h, read-out: Activity
COLO 205 [4] = assay: Cytotoxicity against human COLO205 cells assessed as cell growth at 10 uM; details: read-out: Activity
In short: (§3)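 Single-dose NCI-60 screen at 10 µM. Cells were grown in RPMI 1640 with 5% FBS and 2 mM L-glutamine, then treated for 48 h at 37 °C. Protein was measured by SRB staining with absorbance at 515 nm. Percentage growth was recorded, and inhibition percentage was calculated as 100 minus growth percentage.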

COLO 205 [5] = assay: Cytotoxicity against human COLO205 cells assessed as cell growth at 100 nM after 48 hrs by sulforhodamine B assay; details: COLO 205, 48 h, read-out: Activity
OVCAR-3 = assay: Cytotoxicity against human OVCAR-3 cells assessed as cell growth at 0.01 uM after 48 hrs by sulforhodamine B assay; details: OVCAR-3, 48 h, read-out: Activity
OVCAR-5 = assay: Cytotoxicity against human OVCAR5 cells assessed as cell growth at 1 uM after 48 hrs by sulforhodamine B assay; details: OVCAR-5, 48 h, read-out: Activity
HOP-62 = assay: Cytotoxicity against human HOP62 cells assessed as cell growth at 10 uM after 48 hrs by sulforhodamine B assay; details: HOP-62, 48 h, read-out: Activity
M14 [6] = assay: Cytotoxicity against human M14 cells assessed as cell growth at 10 uM; details: read-out: Activity; in short: as §1
SK-OV-3 [7] = assay: Cytotoxicity against human SKOV3 cells assessed as cell growth at 10 uM after 48 hrs by sulforhodamine B assay; details: SK-OV-3, 48 h, read-out: Activity
TK-10 [8] = assay: Cytotoxicity against human TK10 cells assessed as cell growth at 10 uM; details: read-out: Activity; in short: as §1
SK-MEL-5 [9] = assay: Cytotoxicity against human SK-MEL-5 cells assessed as cell growth at 100 nM after 48 hrs by sulforhodamine B assay; details: SK-MEL-5, 48 h, read-out: Activity
T47D = assay: Cytotoxicity against human T47D cells assessed as cell growth at 10 uM; details: read-out: Activity; in short: as §1
SNB-19 = assay: Cytotoxicity against human SNB19 cells assessed as cell growth at 10 uM after 48 hrs by sulforhodamine B assay; details: SNB-19, 48 h, read-out: Activity
BT-549 = assay: Cytotoxicity against human BT549 cells assessed as cell growth at 10 uM; details: read-out: Activity; in short: as §3
SF-295 [10] = assay: Growth inhibition of human SF295 cells after 48 hrs by sulforhodamine B assay; details: SF-295, 48 h; in short: as §2
NCI-H522 [11] = assay: Growth inhibition of human NCI-H522 cells after 48 hrs by sulforhodamine B assay; details: NCI-H522, 48 h; in short: as §2
KM12 = assay: Cytotoxicity against human KM12 cells assessed as cell growth at 100 nM after 48 hrs by sulforhodamine B assay; details: KM12, 48 h, read-out: Activity
M14 [12] = assay: Cytotoxicity against human M14 cells assessed as cell growth at 10 uM after 48 hrs by sulforhodamine B assay; details: M14, 48 h, read-out: Activity
[13] = Cytotoxicity against human Hs 578T cells assessed as cell growth at 10 uM; details: read-out: Activity; in short: as §3
IGROV-1 = assay: Cytotoxicity against human IGROV1 cells assessed as cell growth at 1 uM after 48 hrs by sulforhodamine B assay; details: IGROV-1, 48 h, read-out: Activity
SF-295 [14] = assay: Cytotoxicity against human SF295 cells assessed as cell growth at 1 uM after 48 hrs by sulforhodamine B assay; details: SF-295, 48 h, read-out: Activity
SN12C = assay: Cytotoxicity against human SN12C cells assessed as cell growth at 1 uM after 48 hrs by sulforhodamine B assay; details: read-out: Activity
ACHN = assay: Cytotoxicity against human ACHN cells assessed as cell growth at 10 uM; details: read-out: Activity; in short: as §3
HCT-116 = assay: Cytotoxicity against human HCT116 cells assessed as cell growth at 0.001 uM after 48 hrs by sulforhodamine B assay; details: HCT-116, 48 h, read-out: Activity
[15] = Cytotoxicity against human RPMI8266 cells assessed as cell growth at 100 nM after 48 hrs by sulforhodamine B assay; details: read-out: Activity
TK-10 [16] = assay: Cytotoxicity against human TK10 cells assessed as cell growth at 0.001 uM after 48 hrs by sulforhodamine B assay; details: TK-10, 48 h, read-out: Activity
SW-620 [17] = assay: Cytotoxicity against human SW620 cells assessed as cell growth at 10 uM after 48 hrs by sulforhodamine B assay; details: SW-620, 48 h, read-out: Activity
SK-MEL-5 [18] = assay: Cytotoxicity against human SK-MEL-5 cells assessed as cell growth at 0.01 uM after 48 hrs by sulforhodamine B assay; details: SK-MEL-5, 48 h, read-out: Activity
SK-MEL-5 [19] = assay: Cytotoxicity against human SK-MEL-5 cells assessed as cell growth at 10 uM after 48 hrs by sulforhodamine B assay; details: SK-MEL-5, 48 h, read-out: Activity
[20] = read-out: LC50 (the source's name)

## COc1cc(C)cc(-c2nn(CC#N)cc2-c2ccc(-c3cccc(C(C)=O)c3)nc2)c1
A549
  GI50: 3.87 µM
  LC50: > 100 µM
  TGI: 30.8 µM
SK-OV-3 [1]
  growth at 0.01 µM: 101%
SW-620 [2]
  growth at 10 µM: 24.8%
MDA-MB-231
  growth at 0.01 µM: 96%
K562
  GI50: 0.365 µM
  LC50 (50% net cell kill): > 100 µM
  TGI: > 100 µM
NCI-H522 [3]
  growth at 1 µM: -14%
COLO 205 [4]
  growth at 10 µM: -44.6%
COLO 205 [5]
  growth at 0.1 µM: 88%
OVCAR-3
  growth at 0.01 µM: 104%
OVCAR-5
  growth at 1 µM: 21%
HOP-62
  growth at 10 µM: -12%
M14 [6]
  growth at 10 µM: 6.52%
SK-OV-3 [7]
  growth at 10 µM: -36%
TK-10 [8]
  growth at 10 µM: 27.3%
SK-MEL-5 [9]
  growth at 0.1 µM: 65%
T47D
  growth at 10 µM: 11.6%
SNB-19
  growth at 10 µM: 19%
BT-549
  growth at 10 µM: 25.4%
SF-295 [10]
  GI50: 2.63 µM
  TGI: > 100 µM
SF-295 [10]; [20]
  CC50: > 100 µM
NCI-H522 [11]
  GI50: 1.64 µM
  TGI: 6.72 µM
NCI-H522 [11]; [20]
  CC50: > 100 µM
KM12
  growth at 0.1 µM: 75%
M14 [12]
  growth at 10 µM: -43%
[13]
  growth at 10 µM: 32%
IGROV-1
  growth at 1 µM: 1%
SF-295 [14]
  growth at 1 µM: 16%
SN12C
  growth at 1 µM: 39%
ACHN
  growth at 10 µM: 35.4%
HCT-116
  growth at 0.001 µM: 101%
[15]
  growth at 0.1 µM: 96%
TK-10 [16]
  growth at 0.001 µM: 99%
SW-620 [17]
  growth at 10 µM: -11%
SK-MEL-5 [18]
  growth at 0.01 µM: 91%
SK-MEL-5 [19]
  growth at 10 µM: -75%

Source: ChEMBL document CHEMBL1165950, “Design and synthesis of new potent anticancer pyrazoles with high FLT3 kinase inhibitory selectivity” (Bioorg Med Chem, 2010)
